Experimental data reported in ChEMBL document CHEMBL4689842, “EUbOPEN Chemogenomics Library wave 1” (2021).
Where “and” joins values, the source holds several entries; their conditions need not be identical. Equal values may be shown once.

Test system: HEK-293T
Experiment: Multiplex assay against HEK293T;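 on Population Tubulin-Different-Phenotype (%): share of the cells with healthy nuclei that show this phenotype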
Type: toxicity, cell-based
Conditions: human
In short: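 Live cells carried four stains from seeding: Hoechst33342, BioTracker Green Microtubule Cytoskeleton Dye, MitoTracker Red and Annexin V Alexa Fluor 680. They were imaged on a CQ1 microscope at 37°C and 5% CO2 after compound addition. Using CellPathfinder machine-learning gating, cells were split into Hoechst high-intensity objects or normal cells, normal cells into healthy, pyknosed or fragmented nuclei, and pyknosed cells into mitotic or apoptotic; tubulin, mitochondrial-mass and membrane-permeability phenotypes are per cents of healthy-nucleus cells.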

[1] = 12 h, 1 µM, compound concentration 1 uM, replicate 1
[2] = 12 h, 1 µM, compound concentration 1 uM, replicate 2
[3] = 12 h, 10 µM, compound concentration 10 uM, replicate 1
[4] = 12 h, 10 µM, compound concentration 10 uM, replicate 2
[5] = 24 h, 1 µM, compound concentration 1 uM, replicate 1
[6] = 24 h, 1 µM, compound concentration 1 uM, replicate 2
[7] = 24 h, 10 µM, compound concentration 10 uM, replicate 1
[8] = 24 h, 10 µM, compound concentration 10 uM, replicate 2
[9] = 48 h, 10 µM, compound concentration 10 uM, replicate 1
[10] = 48 h, 10 µM, compound concentration 10 uM, replicate 2

`CCOC(=O)Nc1cc(-c2ccc(C)c(NS(C)(=O)=O)c2)nn2c(C)nnc12` was tested, and the “Population Apoptotic (%)” value [1] was 18%, the “Population Fragmented Nuclei (%)” value [1] was 13% and the “Population Healthy Nuclei (%)” value [1] was 68%. The “Population Hoechst High Intensity Objects (%)” value [1] was 9%, the “Population Membrane Permeable-Phenotype (%)” value [1] was 3% and the “Population Mitochondria Different-Phenotype (%)” value [1] was 3%. The “Population Mitotic Cells (%)” value [1] was 81%, the “Population Normal (%)” value [1] was 90% and the “Population Pyknosed Nuclei (%)” value [1] was 17%. The “Population Tubulin-Different-Phenotype (%)” value [1] was 2%, the “Total Cell Count” value [1] was 561 and the “Population Apoptotic (%)” value [2] was 12%. The “Population Fragmented Nuclei (%)” value [2] was 10%, the “Population Healthy Nuclei (%)” value [2] was 87% and the “Population Hoechst High Intensity Objects (%)” value [2] was 2%. The “Population Membrane Permeable-Phenotype (%)” value [2] was 0%, the “Population Mitochondria Different-Phenotype (%)” value [2] was 6% and the “Population Mitotic Cells (%)” value [2] was 87%. For the same molecule, the “Population Normal (%)” value [2] was 97%, the “Population Pyknosed Nuclei (%)” value [2] was 2% and the “Population Tubulin-Different-Phenotype (%)” value [2] was 0%. The “Total Cell Count” value [2] was 1857, the “Population Apoptotic (%)” value [3] was 44% and 28% and the “Population Fragmented Nuclei (%)” value [3] was 19% and 8%. For the same molecule, the “Population Hoechst High Intensity Objects (%)” value [3] was 12% and 6%, the “Population Membrane Permeable-Phenotype (%)” value [3] was 0% and 2% and the “Population Mitotic Cells (%)” value [3] was 55% and 71%. The “Population Normal (%)” value [3] was 88% and 93%, the “Total Cell Count” value [3] was 275 and 719 and the “Population Apoptotic (%)” value [4] was 4% and 3%. For the same molecule, the “Population Fragmented Nuclei (%)” value [4] was 16%, the “Population Healthy Nuclei (%)” value [4] was 79% and 50% and the “Population Hoechst High Intensity Objects (%)” value [4] was 3% and 4%. For the same molecule, the “Population Mitochondria Different-Phenotype (%)” value [4] was 6% and 8%, the “Population Mitotic Cells (%)” value [4] was 95% and 96% and the “Population Normal (%)” value [4] was 96% and 95%. For the same molecule, the “Population Tubulin-Different-Phenotype (%)” value [4] was 1%, the “Population Apoptotic (%)” value [5] was 13% and the “Population Fragmented Nuclei (%)” value [5] was 11%. For the same molecule, the “Population Healthy Nuclei (%)” value [5] was 78%, the “Population Hoechst High Intensity Objects (%)” value [5] was 7% and the “Population Membrane Permeable-Phenotype (%)” value [5] was 4%. The “Population Mitochondria Different-Phenotype (%)” value [5] was 2%, the “Population Mitotic Cells (%)” value [5] was 86% and the “Population Normal (%)” value [5] was 92%. The “Population Pyknosed Nuclei (%)” value [5] was 9%, the “Population Tubulin-Different-Phenotype (%)” value [5] was 0% and the “Total Cell Count” value [5] was 702. For the same molecule, the “Population Apoptotic (%)” value [6] was 6%, the “Population Fragmented Nuclei (%)” value [6] was 32% and the “Population Healthy Nuclei (%)” value [6] was 65%. The “Population Hoechst High Intensity Objects (%)” value [6] was 4%, the “Population Membrane Permeable-Phenotype (%)” value [6] was 0% and the “Population Mitochondria Different-Phenotype (%)” value [6] was 1%. For the same molecule, the “Population Mitotic Cells (%)” value [6] was 93%, the “Population Normal (%)” value [6] was 95% and the “Population Pyknosed Nuclei (%)” value [6] was 2%. For the same molecule, the “Total Cell Count” value [6] was 3024, the “Population Apoptotic (%)” value [7] was 42% and 17% and the “Population Fragmented Nuclei (%)” value [7] was 16% and 17%. For the same molecule, the “Population Healthy Nuclei (%)” value [7] was 34% and 77%, the “Population Hoechst High Intensity Objects (%)” value [7] was 9% and 6% and the “Population Membrane Permeable-Phenotype (%)” value [7] was 1% and 6%. The “Population Mitotic Cells (%)” value [7] was 57% and 82%, the “Population Normal (%)” value [7] was 90% and 93% and the “Population Tubulin-Different-Phenotype (%)” value [7] was 1% and 2%. For the same molecule, the “Population Healthy Nuclei (%)” value [8] was 68% and 53%, the “Population Hoechst High Intensity Objects (%)” value [8] was 2% and 5% and the “Population Mitochondria Different-Phenotype (%)” value [8] was 1%. The “Population Mitotic Cells (%)” value [8] was 98% and 95%, the “Population Normal (%)” value [8] was 97% and 94% and the “Population Apoptotic (%)” value [9] was 38%. For the same molecule, the “Population Fragmented Nuclei (%)” value [9] was 19%, the “Population Healthy Nuclei (%)” value [9] was 48% and the “Population Hoechst High Intensity Objects (%)” value [9] was 11%. For the same molecule, the “Population Membrane Permeable-Phenotype (%)” value [9] was 1%, the “Population Mitochondria Different-Phenotype (%)” value [9] was 4% and the “Population Mitotic Cells (%)” value [9] was 61%. The “Population Normal (%)” value [9] was 88%, the “Population Pyknosed Nuclei (%)” value [9] was 32% and the “Population Tubulin-Different-Phenotype (%)” value [9] was 1%. For the same molecule, the “Total Cell Count” value [9] was 380, the “Population Apoptotic (%)” value [10] was 4% and the “Population Fragmented Nuclei (%)” value [10] was 9%. The “Population Healthy Nuclei (%)” value [10] was 83%, the “Population Hoechst High Intensity Objects (%)” value [10] was 2% and the “Population Mitochondria Different-Phenotype (%)” value [10] was 0%. For the same molecule, the “Population Mitotic Cells (%)” value [10] was 95%, the “Population Normal (%)” value [10] was 97% and the “Population Pyknosed Nuclei (%)” value [10] was 7%. The “Population Tubulin-Different-Phenotype (%)” value [10] was 0% and the “Total Cell Count” value [10] was 566.
